Experimental data collected from several papers.
Compare with care: the assays were run in different laboratories.
Target: Ephrin type-A receptor 1 (EPHA1, Homo sapiens, UniProt P21709)
Residues used in one study (P21709 26-976): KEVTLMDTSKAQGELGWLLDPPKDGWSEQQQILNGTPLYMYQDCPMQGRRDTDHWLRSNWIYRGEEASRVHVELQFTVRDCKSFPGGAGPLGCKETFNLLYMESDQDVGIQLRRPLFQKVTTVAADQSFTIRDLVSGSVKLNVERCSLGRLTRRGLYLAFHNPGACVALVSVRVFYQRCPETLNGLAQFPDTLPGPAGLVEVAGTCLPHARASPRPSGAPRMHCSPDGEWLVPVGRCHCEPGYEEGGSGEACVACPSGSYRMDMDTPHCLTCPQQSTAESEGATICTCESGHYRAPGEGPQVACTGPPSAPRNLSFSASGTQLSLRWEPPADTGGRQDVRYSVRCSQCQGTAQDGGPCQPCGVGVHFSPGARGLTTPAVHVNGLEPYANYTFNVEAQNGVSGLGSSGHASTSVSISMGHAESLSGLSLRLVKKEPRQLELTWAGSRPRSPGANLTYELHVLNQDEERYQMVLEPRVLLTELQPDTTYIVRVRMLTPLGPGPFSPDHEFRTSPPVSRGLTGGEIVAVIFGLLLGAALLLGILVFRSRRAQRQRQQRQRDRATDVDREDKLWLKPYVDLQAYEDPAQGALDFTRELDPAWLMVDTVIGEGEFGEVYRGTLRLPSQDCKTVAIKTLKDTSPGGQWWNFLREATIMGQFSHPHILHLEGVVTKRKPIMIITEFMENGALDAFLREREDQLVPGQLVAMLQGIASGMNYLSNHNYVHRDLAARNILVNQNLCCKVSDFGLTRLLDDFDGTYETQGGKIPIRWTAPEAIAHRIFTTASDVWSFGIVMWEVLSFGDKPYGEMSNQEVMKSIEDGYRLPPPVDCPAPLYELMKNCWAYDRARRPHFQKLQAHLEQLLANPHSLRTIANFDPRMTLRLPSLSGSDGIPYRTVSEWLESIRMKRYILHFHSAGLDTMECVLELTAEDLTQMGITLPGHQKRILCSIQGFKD

CN1CCN(C(=O)c2ccc(NC(=O)Nc3ccc(N(C)c4ccnc(Nc5ccc(CS(C)(=O)=O)cc5)n4)cc3)cc2)CC1  remaining binding (binding, competition with immobilised ligand; 1 µM): 56%
C=CC(=O)N1CCC([C@@H]2CCNc3c(C(N)=O)c(-c4ccc(Oc5ccccc5)cc4)nn32)CC1  inhibition (cell-free assay; 1 µM): 25%
COc1ccc2oc(-c3ccc4nc(N)oc4c3)c/c(=N\c3ccccc3NC(=O)CCN)c2c1  remaining binding (binding; 1 µM): 101%
CCCCC(=O)Nc1ccc(-c2ccc3ncn(CCC)c(=O)c3c2)cn1  remaining binding (binding, competition with immobilised ligand; 0.5 µM): 80%
CC(C)S(=O)(=O)c1ccc2nccc(Nc3ccc4sc(C5CCCC5)nc4c3)c2c1  activity vs control (enzyme activity, inhibitor; 1 µM): 100%
CC#CC(=O)N1CCC[C@H]1c1nc(-c2ccc(C(=O)Nc3ccccn3)cc2)c2c(N)nccn12  inhibition (enzyme activity, inhibitor; 1 µM): 25%
Cc1ccc(NC(=O)c2ccnc(C(F)(F)F)c2)cc1-c1cc(OCCO)nc(N2CCOCC2)c1  remaining binding (binding, competition with immobilised ligand; 1 µM): 83%
C1=C/COCc2cc(ccc2OCCN2CCCC2)Nc2nccc(n2)-c2cccc(c2)COC/1  remaining binding (binding; 0.1 µM): 93%
